Assays:
[1] = Displacement of [3H]AMPAKINE from AMPA receptor in rat forebrain
Rattus norvegicus [2] = organism: Rattus norvegicus; assay: Positive allosteric modulation at AMPA receptor in Sprague-Dawley rat adult hippocampal slice assessed as increase in field excitatory postsynaptic potential amplitude at 1 uM; format: tissue-based; conditions: Hippocampus
In short: (§1)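 Transverse hippocampal slices from adult male Sprague-Dawley rats (4-6 weeks) held on nylon net in a rapid-flow linear interface chamber. Schaffer-commissural fibers stimulated with paired pulses (200 ms interval) at 0.05 Hz. After a 20-30 min stable baseline, compound infused 30 min, then washed out with control ACSF. DMSO stocks diluted into ACSF. Read-out was percentage increase in fEPSP amplitude.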

Rattus norvegicus [3] = organism: Rattus norvegicus; assay: Positive allosteric modulation at AMPA receptor in Sprague-Dawley rat embryonic hippocampal neuron assessed as concentration required to double the steady-state current induced by glutamate by patch-clamp assay; format: tissue-based; conditions: Hippocampus
In short: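 Hippocampal neurons from E18 Sprague-Dawley rats, cultured 4-7 days, whole-cell voltage-clamped at -80 mV at room temperature. Cells were pretreated 20 s with saline or modulator by superfusion, then given 500 µM glutamate with or without modulator for 1 s. Mean plateau current at 600-900 ms was taken. EC2x is the concentration doubling the steady-state glutamate current.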

Rattus norvegicus [4] = organism: Rattus norvegicus; assay: Positive allosteric modulation at AMPA receptor in Sprague-Dawley rat adult hippocampal slice assessed as increase in field excitatory postsynaptic potential amplitude at 10 uM; format: tissue-based; conditions: Hippocampus; in short: as §1
Rattus norvegicus [5] = organism: Rattus norvegicus; assay: Positive allosteric modulation at AMPA receptor in Sprague-Dawley rat adult hippocampal slice assessed as increase in field excitatory postsynaptic potential amplitude at 30 uM; format: tissue-based; conditions: Hippocampus; in short: as §1
Rattus norvegicus [6] = organism: Rattus norvegicus; assay: Positive allosteric modulation at AMPA receptor in Sprague-Dawley rat adult hippocampal slice assessed as increase in field excitatory postsynaptic potential amplitude at 3 uM; format: tissue-based; conditions: Hippocampus; in short: as §1

Row | Compound | Ki [1] [µM] | Activity (Rattus norvegicus [3]) [µM] | also measured
1 | CCCN1COc2cc3c(cc2C1=O)OC1CCCN1C3=O (stereo unspecified) | 70 | 2.5 | Activity (Rattus norvegicus [2]): 0%
2 | O=C1c2cc3c(cc2OC2CCCN12)CCCO3 (stereo unspecified) |  | 1.1 | 
3 | O=C1c2cc3c(cc2OCN1C1CCCC1)C(=O)N1CCCC1O3 (stereo unspecified) | 163 | 7 | 
4 | CC(C)N1COc2cc3c(cc2C1=O)OC1CCCN1C3=O (stereo unspecified) | 100 | 0.9 | Activity (Rattus norvegicus [4]): 3%
5 | O=C1c2cc3c(cc2OCN1CCF)C(=O)N1CCCC1O3 (stereo unspecified) | 33 | 0.5 | Activity (Rattus norvegicus [4]): 9%
6 | CC(C)CN1COc2cc3c(cc2C1=O)OC1CCCN1C3=O (stereo unspecified) |  | 41 | 
7 | O=C1c2cc3c(cc2OCN1C1CC1)C(=O)N1CCCC1O3 (stereo unspecified) | 26 | 0.8 | Activity (Rattus norvegicus [4]): 10%
8 | O=C1NCOc2cc3c(cc21)OC1CCCN1C3=O (stereo unspecified) | 225 | 5 | Activity (Rattus norvegicus [5]): 5%
9 | COc1ccc(C(=O)N2CCCC2=O)cc1 |  | > 1000 | 
10 | C=CCN1COc2cc3c(cc2C1=O)OC1CCCN1C3=O (stereo unspecified) | 18 | 0.5 | 
11 | CN1COc2cc3c(cc2C1=O)OC1CCCN1C3=O (stereo unspecified) | 18 | 0.1 | Activity (Rattus norvegicus [4]): 19%
12 | O=C1c2cc3c(cc2OC2CCCN12)OCCO3 (stereo unspecified) |  | 2.3 | 
13 | O=C1c2cc3c(cc2OC2CCCN12)OCOC3 (stereo unspecified) |  | 22 | 
14 | CC(CNS(=O)(=O)C(C)C)c1ccc(-c2ccsc2)cc1 (stereo unspecified) |  | 0.07 | 
15 | C#CCN1COc2cc3c(cc2C1=O)OC1CCCN1C3=O (stereo unspecified) | 7 | 0.25 | Activity (Rattus norvegicus [6]): 6%
16 | O=C1c2cc3c(cc2OC2CCCN12)OC1CCCN1C3=O (stereo unspecified) |  | 2.6 | 
17 | O=C1c2cc3c(cc2OC2CCCN12)COCO3 (stereo unspecified) |  | 1.1 | 
18 | O=C1c2cc3c(cc2OC2CCCN12)C(=O)N1CCCC1O3 (stereo unspecified) |  | 0.06 | 
19 | NS(=O)(=O)c1cc2c(cc1Cl)NC(C1CC3C=CC1C3)NS2(=O)=O (stereo unspecified) |  | 1.6 | 
20 | CCN1COc2cc3c(cc2C1=O)OC1CCCN1C3=O (stereo unspecified) | 20 | 0.2 | Activity (Rattus norvegicus [4]): 17%
21 | O=C1c2cc3c(cc2OCN1CC(F)(F)F)C(=O)N1CCCC1O3 (stereo unspecified) | 330 | 8.8 | Activity (Rattus norvegicus [2]): 0%

Reference: ChEMBL document CHEMBL1795232, “Benzoxazinones as potent positive allosteric AMPA receptor modulators: part I” (Bioorg Med Chem Lett, 2011)
